Assay results taken from ChEMBL document CHEMBL1153581, “Synthesis, antiviral and anticancer activity of some novel thioureas derived from N-(4-nitro-2-phenoxyphenyl)-methanesulfonamide” (Eur J Med Chem, 2009).
In brackets after ≈: the same amount, converted by molar mass.

What was measured:
[1] = tested on: Respiratory syncytial virus; experiment: Antiviral activity against RSV infected in human HeLa cells assessed as protection against virus-induced cytopathogenicity; assay type: functional
[2] = tested on: Vesicular stomatitis virus; experiment: Antiviral activity against Vesicular stomatitis virus infected in human HeLa cells assessed as protection against virus-induced cytopathogenicity; assay type: functional
Human alphaherpesvirus 2 = experiment: Antiviral activity against Herpes simplex virus 2 infected in HEL cells assessed as protection against in virus-induced cytopathogenicity; assay type: functional
[3] = Cytotoxicity against Varicella Zoster Virus infected human […] cells assessed as reduction in cell growth; assay type: cell-based
[4] = Cytotoxicity against Cytomegalovirus infected HEL cells assessed as reduction in cell growth; assay type: cell-based; settings: human
Human betaherpesvirus 5 = experiment: Antiviral activity against Cytomegalovirus AD169 infected in HEL cells assessed as reduction in virus plaque formation; assay type: functional, organism-based; settings: Human betaherpesvirus 5, AD169, HEL
How it was run: (§1)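 Plaque reduction in HEL cells against CMV (AD-169, Davis) or VZV (TK⁺ OKA, TK⁻ 07/1), using a virus input of 20 PFU. EC50 is the concentration that reduced plaque formation by 50%.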

[5] = tested on: Human immunodeficiency virus 1; experiment: Antiviral activity against HIV-1 3B infected human MT4 cells assessed as protection against virus-induced cytopathogenicity; assay type: functional, organism-based; settings: Human immunodeficiency virus 1, 3B
How it was run: (§2)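 HIV-1 (IIIB) or HIV-2 (ROD) infection of MT-4 cells, scored as protection against virus-induced cytopathicity. IC50 was derived from protection.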

[6] = Cytotoxicity against Varicella Zoster Virus infected human […] cells assessed as change in cell morphology; assay type: cell-based
Human alphaherpesvirus 1 [7] = experiment: Antiviral activity against acyclovir-resistant thymidine kinase-deficient HSV1 KOS infected in human HEL cells assessed as protection against virus-induced cytopathogenicity; assay type: functional; settings: Human alphaherpesvirus 1, KOS
Punta Toro virus = experiment: Antiviral activity against Punta Toro virus infected in african green monkey Vero cells assessed as protection against virus-induced cytopathogenicity; assay type: functional
[8] = Cytotoxicity against HEL cells assessed as change in cell morphology; assay type: cell-based; settings: human
How it was run: (§3)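 HEL cell cultures examined under the microscope. Minimal cytotoxic concentration (MCC) is the concentration that causes a microscopically detectable alteration of cell morphology. Compounds were tested at subtoxic concentrations alongside the antiviral tests.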

HeLa = experiment: Cytotoxicity against human HeLa cells assessed as change in cell morphology; assay type: functional
How it was run: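 The minimum cytotoxic concentration (MCC) is the concentration causing a microscopically detectable alteration of cell morphology in the uninfected host cell culture.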

Human alphaherpesvirus 3 [9] = experiment: Antiviral activity against Varicella Zoster Virus OKA infected in HEL cells assessed as reduction in virus plaque formation; assay type: functional, organism-based; settings: Human alphaherpesvirus 3, OKA; how it was run: as §1
[10] = tested on: Mammalian orthoreovirus 1; experiment: Antiviral activity against Reovirus 1 infected in african green monkey Vero cells assessed as protection against virus-induced cytopathogenicity; assay type: functional
[11] = Cytotoxicity against Cytomegalovirus infected HEL cells assessed as change in cell morphology; assay type: cell-based; settings: human; how it was run: as §3
Human respirovirus 3 = experiment: Antiviral activity against Parainfluenza-3 virus infected in african green monkey Vero cells assessed as protection against virus-induced cytopathogenicity; assay type: functional
Human alphaherpesvirus 3 [12] = experiment: Antiviral activity against thymidine kinase deficient Varicella Zoster Virus 07/1 infected in HEL cells assessed as reduction in virus plaque formation; assay type: functional, organism-based; settings: Human alphaherpesvirus 3, 07/1, HEL; how it was run: as §1
Cytomegalovirus = experiment: Antiviral activity against Cytomegalovirus Davis infected in HEL cells assessed as reduction in virus plaque formation; assay type: functional, organism-based; settings: Human betaherpesvirus 5, Davis; how it was run: as §1
[13] = tested on: Vesicular stomatitis virus; experiment: Antiviral activity against sVesicular stomatitis virus infected in HEL cells assessed as protection against virus-induced cytopathogenicity; assay type: functional
[14] = Cytotoxicity against african green monkey Vero cells assessed as change in cell morphology; assay type: cell-based; settings: chlorocebus sabaeus
How it was run: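 Vero cell cultures were used for the broad-spectrum antiviral screen. The MCC endpoint is the lowest concentration that causes a microscopically detectable alteration of cell morphology. Activity was called when 5 × MIC < MCC.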

[15] = tested on: Human immunodeficiency virus 2; experiment: Antiviral activity against HIV-2 ROD infected human MT4 cells assessed as protection against virus-induced cytopathogenicity; assay type: functional, organism-based; settings: Human immunodeficiency virus 2, ISOLATE ROD; how it was run: as §2
Coxsackievirus B4 [16] = experiment: Antiviral activity against Coxsackievirus B4 infected in african green monkey Vero cells assessed as protection against virus-induced cytopathogenicity; assay type: functional; settings: Enterovirus B
[17] = Cytotoxicity against HIV-1 3B infected human MT4 cells; assay type: cell-based; settings: HIV-1 3B-infected MT4 cells
Human alphaherpesvirus 1 [18] = experiment: Antiviral activity against HSV1 KOS infected in HEL cells assessed as protection against virus-induced cytopathogenicity; assay type: functional; settings: Human alphaherpesvirus 1, KOS
Sindbis virus = experiment: Antiviral activity against Sindbis virus infected in african green monkey Vero cells assessed as protection against virus-induced cytopathogenicity; assay type: functional
Coxsackievirus B4 [19] = experiment: Antiviral activity against Coxsackievirus B4 infected in human HeLa cells assessed as protection against virus-induced cytopathogenicity; assay type: functional; settings: Enterovirus B

Row | SMILES | MIC50 [1] [µg/mL] | MIC50 [2] [µg/mL] | MIC50 (Human alphaherpesvirus 2) [µg/mL] | CC50 [3] [µg/mL] | CC50 [4] [µg/mL] | EC50 (Human betaherpesvirus 5) [µg/mL] | IC50 [5] [µg/mL] | CC50 [6] [µg/mL] | MIC50 (Human alphaherpesvirus 1 [7]) [µg/mL] | MIC50 (Punta Toro virus) [µg/mL] | MCC [8] [µg/mL] | MCC (HeLa) [µg/mL] | MIC50 [10] [µg/mL] | MIC50 (Human respirovirus 3) [µg/mL] | MIC50 [13] [µg/mL] | MCC [14] [µg/mL] | MIC50 (Coxsackievirus B4 [16]) [µg/mL] | MIC50 (Human alphaherpesvirus 1 [18]) [µg/mL] | MIC50 (Sindbis virus) [µg/mL] | MIC50 (Coxsackievirus B4 [19]) [µg/mL] | also measured
1 | CCCNC(=S)Nc1ccc(NS(C)(=O)=O)c(Oc2ccccc2)c1 | 40 (≈ 105 µM) | > 40 | > 40 | 56 (≈ 148 µM) | 56 (≈ 148 µM) | 54.7 (≈ 144 µM) | > 89.3 | 100 (≈ 263 µM) | > 40 | > 8 | 200 | 200 | > 8 | > 8 | > 40 | 40 | > 8 | > 40 | > 8 | > 40 | EC50 (Human alphaherpesvirus 3 [9]): > 20 µg/mL; CC50 [11]: > 100 µg/mL; EC50 (Human alphaherpesvirus 3 [12]): > 20 µg/mL; EC50 (Cytomegalovirus): 54.7 µg/mL (≈ 144 µM); IC50 [15]: > 89.3 µg/mL; CC50 [17]: 89.3 µg/mL (≈ 235 µM)
2 | CNC(=S)Nc1ccc(NS(C)(=O)=O)c(Oc2ccccc2)c1 | > 100 | 100 (≈ 285 µM) | > 100 | – | – | – | > 125 | – | > 100 | > 100 | > 100 | > 100 | > 100 | > 100 | > 100 | > 100 | > 100 | > 100 | > 100 | > 100 | IC50 [15]: > 125 µg/mL; CC50 [17]: > 125 µg/mL
3 | C=CCNC(=S)Nc1ccc(NS(C)(=O)=O)c(Oc2ccccc2)c1 | 40 (≈ 106 µM) | > 40 | > 40 | 82.4 (≈ 218 µM) | 82.4 (≈ 218 µM) | 54.7 (≈ 145 µM) | > 87.2 | > 100 | > 40 | > 40 | 200 | 200 | > 40 | ≥ 24 | > 40 | 200 | > 40 | > 40 | > 40 | > 40 | EC50 (Human alphaherpesvirus 3 [9]): 58.5 µg/mL (≈ 155 µM); CC50 [11]: > 100 µg/mL; EC50 (Human alphaherpesvirus 3 [12]): 49 µg/mL (≈ 130 µM); EC50 (Cytomegalovirus): 54.7 µg/mL (≈ 145 µM); IC50 [15]: > 12.8 µg/mL; CC50 [17]: 101 µg/mL (≈ 269 µM)
4 | CS(=O)(=O)Nc1ccc(NC(=S)NCCc2ccc(Cl)cc2)cc1Oc1ccccc1 | > 20 | > 20 | > 100 | – | – | – | > 14.8 | – | > 100 | > 20 | > 100 | 100 | > 20 | > 20 | > 100 | 100 | > 20 | > 100 | > 20 | > 20 | IC50 [15]: > 14.8 µg/mL; CC50 [17]: 14.8 µg/mL (≈ 31.2 µM)
5 | CS(=O)(=O)Nc1ccc(NC(=S)NCc2ccccc2)cc1Oc1ccccc1 | > 8 | > 8 | > 8 | 45.2 (≈ 106 µM) | 45.2 (≈ 106 µM) | > 4 | 20.1 (≈ 47.1 µM) | 20 (≈ 46.8 µM) | > 8 | > 8 | 40 | 40 | > 8 | > 8 | > 8 | 40 | > 8 | > 8 | > 8 | > 8 | EC50 (Human alphaherpesvirus 3 [9]): > 4 µg/mL; CC50 [11]: 20 µg/mL (≈ 46.8 µM); EC50 (Human alphaherpesvirus 3 [12]): > 4 µg/mL; EC50 (Cytomegalovirus): > 4 µg/mL; IC50 [15]: > 18.3 µg/mL; CC50 [17]: 61.6 µg/mL (≈ 144 µM)
6 | Nc1ncnc2c1ncn2C[C@H](O)CO [(S)-DHPA] | > 250 | 150 (≈ 717 µM) | – | – | – | – | – | – | – | > 250 | – | > 250 | 250 (≈ 1190 µM) | 50 (≈ 239 µM) | – | > 250 | > 250 | – | > 250 | 150 (≈ 717 µM) | –
7 | Nc1nc2c(ncn2COCCO)c(=O)[nH]1 [ACYCLOVIR] | – | – | 0.4 (≈ 1.78 µM) | – | – | – | – | – | 50 (≈ 222 µM) | – | > 250 | – | – | – | > 250 | – | – | – | – | – | –
8 | O=c1[nH]c(=O)n([C@H]2C[C@H](O)[C@@H](CO)O2)cc1/C=C/Br [BRIVUDINE] | > 250 | > 250 | 10 (≈ 30 µM) | – | – | – | – | – | > 250 | > 250 | > 250 | > 250 | > 250 | > 250 | > 250 | > 250 | > 250 | – | > 250 | > 250 | –
9 | Nc1ccn(C[C@@H](CO)OCP(=O)(O)O)c(=O)n1.O.O [CIDOFOVIR] | – | – | – | 244 | 57 | 0.24 | – | > 50 | – | – | – | – | – | – | – | – | – | – | – | – | EC50 (Human alphaherpesvirus 3 [9]): 0.0095 µg/mL; CC50 [11]: 400 µg/mL; EC50 (Human alphaherpesvirus 3 [12]): 12.6 µg/mL; EC50 (Cytomegalovirus): 0.37 µg/mL
10 | Nc1nc2c(ncn2COC(CO)CO)c(=O)[nH]1 [GANCICLOVIR] | – | – | 0.0064 (≈ 0.0251 µM) | 190 (≈ 744 µM) | 80 (≈ 313 µM) | 1.4 (≈ 5.49 µM) | – | > 50 | 2.4 (≈ 9.4 µM) | – | > 100 | – | – | – | > 100 | – | – | 0.032 (≈ 0.125 µM) | – | – | EC50 (Human alphaherpesvirus 3 [9]): 1 µg/mL (≈ 3.92 µM); CC50 [11]: 400 µg/mL (≈ 1570 µM); EC50 (Human alphaherpesvirus 3 [12]): 15 µg/mL (≈ 58.8 µM); EC50 (Cytomegalovirus): 1.7 µg/mL (≈ 6.66 µM)
11 | NC(=O)c1ncn([C@@H]2O[C@H](CO)[C@@H](O)[C@H]2O)n1 [RIBAVIRIN] | 50 (≈ 205 µM) | 30 (≈ 123 µM) | 250 (≈ 1020 µM) | – | – | – | – | – | > 250 | 250 (≈ 1020 µM) | > 250 | > 250 | 150 (≈ 614 µM) | 150 (≈ 614 µM) | 150 (≈ 614 µM) | > 250 | > 250 | 250 (≈ 1020 µM) | > 250 | 150 (≈ 614 µM) | –
